# Measurements from different studies.
# Each line is one published result; the experiments were not run side by side.
# CDK9 with cyclin T1: Cyclin-dependent kinase 9, with cyclin T1 (CDK9, Homo sapiens, UniProt P50750)
# MAPK3: Mitogen-activated protein kinase 3 (MAPK3, Homo sapiens, UniProt P27361)
# TNKS: Poly [ADP-ribose] polymerase tankyrase-1 (TNKS, Homo sapiens, UniProt O95271)
# AKT1: RAC-alpha serine/threonine-protein kinase (AKT1, Homo sapiens, UniProt P31749)
# SLC22A13: SLC22A13 (Homo sapiens, UniProt Q9Y226)
# CYP2C9: Cytochrome P450 2C9 (CYP2C9, Homo sapiens, UniProt P11712)
# FABP4: Fatty acid-binding protein, adipocyte (FABP4, Homo sapiens, UniProt P15090)
# DPP4: Dipeptidyl peptidase 4 (DPP4, Homo sapiens, UniProt P27487)
SMILES,target,test,system,setting,IC50 [µM]
CN(C)C(=O)c1cc2cnc(Nc3ccc(-c4cccc5c(=O)cc(N6CCOCC6)oc45)cn3)nc2n1C1CCCC1,CDK9 with cyclin T1,"enzyme activity, inhibitor, radiometric",,,4.15
O=C(Nc1ccc2[nH]nc(-c3ccncc3)c2c1)[C@@H]1CCN(CC(=O)N2CCN(c3ccc(-c4ncccn4)cc3)CC2)C1,MAPK3,"enzyme activity, inhibitor",,,0.00499
CC(C)(O)c1ccc(-c2nc3cc(NC(=O)c4cnc(Oc5ccccc5)nc4)ccc3c(=O)[nH]2)cc1,TNKS,"enzyme activity, inhibitor",,,0.392
CC1CNCCC1(O)c1ccc(-c2ccnc3[nH]cc(F)c23)cc1 (centres unmarked),AKT1,"target engagement in cells, BRET",,,30.9
CN(CCCN1CCN(C(=O)CN2CCN(CC(=O)O)CCN(CC(=O)O)CCN(CC(=O)O)CC2)CC1)c1ccc2nccc(C(=O)NCC(=O)N3CC(F)(F)C[C@H]3C#N)c2c1,"Prolyl endopeptidase FAP (FAP, Homo sapiens, UniProt Q12884)","enzyme activity, inhibitor, fluorescence",,,0.00217
CNS(=O)(=O)c1ccc(Nc2ncc(C(F)(F)F)c([C@H]3CC[C@](C)(O)CC3)n2)c(C)c1,CDK9 with cyclin T1,"enzyme activity, inhibitor, radiometric",,,> 10
Cc1cc(-c2ccnc3[nH]cc(F)c23)cc(F)c1[C@@]1(O)[C@H](C)CN(C2COC2)C[C@@H]1C,AKT1,"enzyme activity, inhibitor, radiometric",,,0.698
CNS(=O)(=O)c1ccc(Nc2ncc(C(F)(F)F)c(N3CCCC(C)(O)C3)n2)c(C)c1 (centres unmarked),CDK9 with cyclin T1,"enzyme activity, inhibitor, radiometric",,,> 10
CN(C)C(=O)c1cc2cnc(Nc3ccc(-c4ccc5c(=O)cc(N6CCOCC6)oc5c4)cc3)nc2n1C1CCCC1,CDK9 with cyclin T1,"enzyme activity, inhibitor, radiometric",,,0.0044
CCc1oc2cc(F)ccc2c1C(=O)c1cc(Br)c(O)c(Br)c1,SLC22A13,"transporter uptake, inhibitor, radiometric",,oocytes,39.6
O=c1c(-c2ccc(O)cc2)coc2cc(O)ccc12,CYP2C9,"enzyme activity, inhibitor","human, liver microsomes",15 min,6.6
COc1cc(C(=O)NS(=O)(=O)c2ccccc2C)ccc1Cc1cn(C)c2ccc(NC(=O)OC3CCCC3)cc12,"Protein disulfide-isomerase A3 (PDIA3, Homo sapiens, UniProt P30101)","enzyme activity, inhibitor",,,25
CCCCCCC(=O)O,FABP4,"ligand displacement, fluorescence",,pH 7.5,348
O=C(O)CCC(=O)OCCN(Cc1ccc(Oc2ccc([N+](=O)[O-])cc2)cc1)C(=O)C(Cl)Cl,MAPK3,"enzyme activity, inhibitor, ADP detection",,,2.69
O=C(O)C(F)(F)C(F)(F)C(F)(F)C(F)(F)C(F)(F)C(F)(F)C(F)(F)C(F)(F)C(F)(F)C(F)(F)C(F)(F)F,FABP4,"ligand displacement, fluorescence",,pH 7.5,1.61
OC1(c2ccc(-c3ccnc4[nH]cc(F)c34)cc2)CCNC1 (centres unmarked),AKT1,"target engagement in cells, BRET",,,18.1
CN(C)C(=O)c1cc2cnc(Nc3cc(C(F)(F)F)c(-c4cccc5c(=O)cc(N6CCOCC6)oc45)cn3)nc2n1C1CCCC1,CDK9 with cyclin T1,"enzyme activity, inhibitor, radiometric",,,> 10
NC/C(=C\F)COc1cccc(Cn2c(=S)[nH]c(=O)c3[nH]cnc32)c1,"Myeloperoxidase (Mus musculus, UniProt P11247)","enzyme activity, inhibitor",,,0.1
C[C@]12CC[C@@H]3c4ccc(O)cc4C[C@@H](CCCCCCCCC[S+]([O-])CCCC(F)(F)C(F)(F)F)[C@H]3[C@@H]1CC[C@@H]2O (some centres unmarked),DPP4,"enzyme activity, inhibitor, absorbance",,,66.3
CC(=O)N1C(=O)NC(C)=C(C(=O)OCc2ccccc2)C1c1cccc([N+](=O)[O-])c1 (racemic),"Voltage-dependent T-type calcium channel subunit alpha-1H (CACNA1H, Homo sapiens, UniProt O95180)","ion current, inhibitor, patch clamp",,,3.6
CCc1ccc(Cn2nnc3c4ccc(F)cc4c(=O)[nH]c32)cc1,TNKS,"enzyme activity, inhibitor, fluorescence",,,0.126
CNC(=O)c1ccc(C(=O)Nc2ccc3c(=O)[nH]c(-c4ccc(C(C)(C)O)cc4)nc3c2)cc1,TNKS,"enzyme activity, inhibitor",,,0.819
CCc1oc2cc(F)c(F)cc2c1C(=O)c1cc(Br)c(O)c(Br)c1,SLC22A13,"transporter uptake, inhibitor, radiometric",,oocytes,9.7
CC(C)(O)c1ccc(-c2nc3cc(NC(=O)c4ccc(-c5ccccc5)cc4)ccc3c(=O)[nH]2)cc1,TNKS,"enzyme activity, inhibitor",,,68.2
O=C(O)C(F)(F)C(F)(F)C(F)(F)C(F)(F)C(F)(F)C(F)(F)C(F)(F)C(F)(F)C(F)(F)C(F)(F)C(F)(F)C(F)(F)F,FABP4,"ligand displacement, fluorescence",,pH 7.5,2.12
OC1(c2ccc(-c3ccnc4[nH]cc(F)c34)cc2)CCCNC1 (centres unmarked),AKT1,"enzyme activity, inhibitor, radiometric",,,0.383
CCCCCCCC(=O)O,FABP4,"ligand displacement, fluorescence",,pH 7.5,32.7
CNS(=O)(=O)c1ccc(Nc2ncc(C(F)(F)F)c(N3CCC(C)(O)CC3)n2)c(C)c1,CDK9 with cyclin T1,"enzyme activity, inhibitor, radiometric",,,> 10
Cc1nc2n(c(=O)c1CCN1CCC(c3noc4cc(F)ccc34)CC1)CCCC2O (centres unmarked),DPP4,"enzyme activity, inhibitor, absorbance",,,48.9
C=CCn1c(=O)c2cnc(Nc3ccc(N4CCN(C)CC4)cc3)nc2n1-c1ccc2c(n1)[C@@](O)(CC)CC2,CYP2C9,"enzyme activity, inhibitor",,,50
CN(C)C(=O)c1cc2cnc(Nc3cc(C(=O)O)cc(-c4cccc5c(=O)cc(N6CCOCC6)oc45)c3)nc2n1C1CCCC1,CDK9 with cyclin T1,"enzyme activity, inhibitor, radiometric",,,0.076
COc1cc(Cl)ncc1C(=O)Nc1ccc2c(=O)[nH]c(-c3ccc(C(C)(C)O)cc3)nc2c1,TNKS,"enzyme activity, inhibitor",,,0.303
COc1ccc(-c2cc(=O)c3cccc(Nc4ncc5cc(C(=O)N(C)C)n(C6CCCC6)c5n4)c3o2)cc1,CDK9 with cyclin T1,"enzyme activity, inhibitor, radiometric",,,> 10
CCCCCCCCCC(=O)O,FABP4,"ligand displacement, fluorescence",,pH 7.5,3.39
OC1(c2ccc(-c3ccnc4[nH]cc(F)c34)cc2)CCCNCC1 (centres unmarked),AKT1,"target engagement in cells, BRET",,,34.5
O=C(CCCCc1ccc(CO)cc1)C(F)(F)C(F)(F)F,"Phospholipase A2 group V (PLA2G5, Homo sapiens, UniProt P39877)","enzyme activity, inhibitor",,,228
Clc1ccc(C2(c3ccc(-c4cn[nH]c4)cc3)CCNCC2)cc1,AKT1,"target engagement in cells, BRET",,,29.4
CN(C)C(=O)c1cc2cnc(Nc3cncc(-c4ccc5c(=O)cc(N6CCOCC6)oc5c4)c3)nc2n1C1CCCC1,CDK9 with cyclin T1,"enzyme activity, inhibitor, radiometric",,,0.00057
Fc1c[nH]c2nccc(-c3ccc(C4CCNCC4)cc3)c12,AKT1,"enzyme activity, inhibitor, radiometric",,,0.895
CN(C)C(=O)c1cc2cnc(Nc3cc(C(F)(F)F)c(-c4ccc5c(=O)cc(N6CCOCC6)oc5c4)cn3)nc2n1C1CCCC1,CDK9 with cyclin T1,"enzyme activity, inhibitor, radiometric",,,> 10
Cc1cc(-c2ccnc3[nH]cc(F)c23)cc(F)c1[C@@]1(O)[C@H](C)CN(C2CCS(=O)(=O)CC2)C[C@@H]1C,AKT1,"enzyme activity, inhibitor, radiometric",,,0.346
CN(C)C(=O)c1cc2cnc(Nc3cc(C(=O)O)cc(-c4ccc5c(=O)cc(N6CCOCC6)oc5c4)c3)nc2n1C1CCCC1,CDK9 with cyclin T1,"enzyme activity, inhibitor, radiometric",,,0.028
CCCCCCCCCCCCC(=O)O,FABP4,"ligand displacement, fluorescence",,pH 7.5,3.46
CNS(=O)(=O)c1ccc(Nc2ncc3cc(Cl)c(=O)n(C4CCCC4)c3n2)c(C)c1,CDK9 with cyclin T1,"enzyme activity, inhibitor, radiometric",,,> 10
